Data published in ChEMBL document CHEMBL1938318, “Design, synthesis and evaluation of novel molecules with a diphenyl ether nucleus as potential antitubercular agents” (Bioorg Med Chem Lett, 2012).
≈ marks a conversion by molar mass, not a printed value.

Assays:
[1] = test system: Mycobacterium tuberculosis; assay: Antitubercular activity against Mycobacterium tuberculosis H37Rv after 7 to 11 days by microdilution method; assay type: functional
In short: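 M. tuberculosis H37Rv grown in Middlebrook 7H9 with OADC, diluted in 7H9-OADC to 10⁴ CFU/mL and added to serial compound dilutions in 96-well microdilution plates. Incubated at 37 °C in humidified incubator, growth scored visually. MIC = lowest concentration with growth similar to 10 CFU inoculum-only well; isoniazid positive control.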

[2] = Growth inhibition of human HepG2 cells at 20 uM after 48 hrs by MTT assay; assay type: cell-based; details: read-out: GI
In short: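 Cells seeded at 2500/well, cultured 24 h, then exposed to compound at 20 μM for 48 h. MTT (20 μL of 5 mg/ml stock) added for 2.5 h at 37 °C. Supernatant removed, formazan dissolved in DMSO with 15–20 min shaking, absorbance read at 570 nm. Inhibitory rate is the mean of three independent experiments.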

Structure (SMILES) | MIC [1] | MIC90 [1] | inhibition at 48 h, 20 µM [2]
Cc1ccc(NC(=O)Cc2cccc(Oc3ccccc3)c2)nc1 | 32 µg/mL (≈ 101 µM) | 8 µg/mL (≈ 25.1 µM) | 12.2%
O=C(Cc1cccc(Oc2ccccc2)c1)Nc1cccc(Cl)c1 | 32 µg/mL (≈ 94.7 µM) | 16 µg/mL (≈ 47.4 µM) | 7.95%
O=C(Cc1cccc(Oc2ccccc2)c1)Nc1ccc(Br)cc1 | 64 µg/mL (≈ 167 µM) | 16 µg/mL (≈ 41.9 µM) | 15.7%
O=C(Cc1cccc(Oc2ccccc2)c1)Nc1ccc(Cl)c(Cl)c1 | 4 µg/mL (≈ 10.7 µM) | – | 7%
O=C(Cc1cccc(Oc2ccccc2)c1)Nc1ccc(F)c(F)c1 | 32 µg/mL (≈ 94.3 µM) | 8 µg/mL (≈ 23.6 µM) | 26.7%
O=C(Cc1cccc(Oc2ccccc2)c1)Nc1ccc(Br)cc1Cl | 32 µg/mL (≈ 76.8 µM) | 16 µg/mL (≈ 38.4 µM) | 12.8%
N#Cc1ccccc1NC(=O)Cc1cccc(Oc2ccccc2)c1 | 32 µg/mL (≈ 97.5 µM) | – | 19.1%
O=C(Cc1cccc(Oc2ccccc2)c1)Nc1ccc(C(F)(F)F)cc1 | 32 µg/mL (≈ 86.2 µM) | 8 µg/mL (≈ 21.5 µM) | 10.3%
O=C(Cc1cccc(Oc2ccccc2)c1)Nc1ccc(OC(F)(F)F)cc1 | 32 µg/mL (≈ 82.6 µM) | 16 µg/mL (≈ 41.3 µM) | 4.71%
COc1ccc(NC(=O)Cc2cccc(Oc3ccccc3)c2)c(OC)c1 | 32 µg/mL (≈ 88.1 µM) | – | 4.11%
O=C(Cc1cccc(Oc2ccccc2)c1)Nc1cccc([N+](=O)[O-])c1 | 32 µg/mL (≈ 91.9 µM) | 16 µg/mL (≈ 45.9 µM) | 0.95%
O=C(Cc1cccc(Oc2ccccc2)c1)Nc1ccc([N+](=O)[O-])cc1 | 32 µg/mL (≈ 91.9 µM) | 8 µg/mL (≈ 23 µM) | 36.4%
O=C(Cc1cccc(Oc2ccccc2)c1)Nc1cccc2ccccc12 | 64 µg/mL (≈ 181 µM) | 32 µg/mL (≈ 90.5 µM) | 3.31%
O=C(Cc1cccc(Oc2ccccc2)c1)NC(c1ccccc1)c1ccccc1 | 32 µg/mL (≈ 81.3 µM) | 8 µg/mL (≈ 20.3 µM) | 4.84%
COc1ccc2nc(NC(=O)Cc3cccc(Oc4ccccc4)c3)sc2c1 | 16 µg/mL (≈ 41 µM) | 8 µg/mL (≈ 20.5 µM) | 4.29%
O=C(Cc1cccc(Oc2ccccc2)c1)Nc1nccs1 | 32 µg/mL (≈ 103 µM) | 16 µg/mL (≈ 51.6 µM) | 39.9%
O=C(Cc1cccc(Oc2ccc(Cl)cc2)c1)Nc1cccc(Cl)c1 | 32 µg/mL (≈ 86 µM) | 16 µg/mL (≈ 43 µM) | 27.1%
O=C(Cc1cccc(Oc2ccc(F)cc2)c1)Nc1cccc(Cl)c1 | 32 µg/mL (≈ 89.9 µM) | 16 µg/mL (≈ 45 µM) | 23.5%
O=C(Nc1cccc(Cl)c1)c1cccc(Oc2ccccc2)c1 | 32 µg/mL (≈ 98.8 µM) | 16 µg/mL (≈ 49.4 µM) | 7.07%
O=C(CCc1cccc(Oc2ccccc2)c1)Nc1cccc(Cl)c1 | 32 µg/mL (≈ 91 µM) | 16 µg/mL (≈ 45.5 µM) | 25.1%
O=C(CCCc1cccc(Oc2ccccc2)c1)Nc1cccc(Cl)c1 | 32 µg/mL (≈ 87.5 µM) | 16 µg/mL (≈ 43.7 µM) | –
O=C(Nc1cccc(Cl)c1)c1ccc(Oc2ccccc2)cc1 | 32 µg/mL (≈ 98.8 µM) | 16 µg/mL (≈ 49.4 µM) | 29.2%
NNC(=O)c1ccncc1 [ISONIAZID] | 0.0625 µg/mL (≈ 0.456 µM) | 0.0625 µg/mL (≈ 0.456 µM) | 3.51%
